Test results from ChEMBL document CHEMBL1275458, “First molecular characterization of group B streptococci with reduced penicillin susceptibility” (2008).
≈ marks a conversion by molar mass, not a printed value.

Assays:
[1] = test system: Streptococcus agalactiae; assay: Antimicrobial activity against penicillin-resistant Streptococcus agalactiae B513 by agar dilution method; format: functional
In short: (§1)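 Agar dilution MICs run per the CLSI recommendation. S. pneumoniae ATCC 49619 was included as the quality control strain. β-lactams tested were penicillin G, penicillin V, ampicillin, oxacillin, cefazolin, cefepime, cefotaxime, ceftizoxime and meropenem. Test strains were S. agalactiae clinical sputum isolates and ATCC strains BAA-611 and 12403.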

[2] = test system: Streptococcus agalactiae; assay: Antimicrobial activity against penicillin-resistant Streptococcus agalactiae B10 by agar dilution method; format: functional; in short: as §1
[3] = test system: Streptococcus agalactiae; assay: Antimicrobial activity against penicillin-resistant Streptococcus agalactiae B6 by agar dilution method; format: functional; in short: as §1
[4] = test system: Streptococcus pneumoniae; assay: Antimicrobial activity against Streptococcus pneumoniae ATCC 49619 by agar dilution method; format: functional
In short: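 MIC by agar dilution per CLSI recommendations. The strain is a penicillin-susceptible S. pneumoniae quality-control strain, run alongside the clinical GBS isolates. β-lactams tested were penicillin G, penicillin V, ampicillin, oxacillin, cefazolin, cefepime, cefotaxime, ceftizoxime and meropenem.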

[5] = test system: Streptococcus agalactiae; assay: Antimicrobial activity against penicillin-resistant Streptococcus agalactiae B514 by agar dilution method; format: functional; in short: as §1
[6] = test system: Streptococcus agalactiae; assay: Antimicrobial activity against penicillin-resistant Streptococcus agalactiae B8 by agar dilution method; format: functional; in short: as §1
[7] = test system: Streptococcus agalactiae; assay: Antimicrobial activity against penicillin-resistant Streptococcus agalactiae B1 by agar dilution method; format: functional; in short: as §1
[8] = test system: Streptococcus agalactiae; assay: Antimicrobial activity against penicillin-resistant Streptococcus agalactiae B502 by agar dilution method; format: functional; in short: as §1
[9] = test system: Streptococcus agalactiae; assay: Antimicrobial activity against penicillin-resistant Streptococcus agalactiae ATCC BAA-611 harboring PBP-2X V405A mutant gene by agar dilution method; format: functional; in short: as §1
[10] = test system: Streptococcus agalactiae; assay: Antimicrobial activity against penicillin-resistant Streptococcus agalactiae B12 by agar dilution method; format: functional; in short: as §1
[11] = test system: Streptococcus agalactiae; assay: Antimicrobial activity against penicillin-resistant Streptococcus agalactiae B7 by agar dilution method; format: functional; in short: as §1
[12] = test system: Streptococcus agalactiae; assay: Antimicrobial activity against penicillin-resistant Streptococcus agalactiae B68 by agar dilution method; format: functional; in short: as §1
[13] = test system: Streptococcus agalactiae; assay: Antimicrobial activity against penicillin-resistant Streptococcus agalactiae B503 by agar dilution method; format: functional; in short: as §1
[14] = test system: Streptococcus agalactiae; assay: Antimicrobial activity against penicillin-resistant Streptococcus agalactiae B60 by agar dilution method; format: functional; in short: as §1
[15] = test system: Streptococcus agalactiae; assay: Antimicrobial activity against penicillin-susceptible Streptococcus agalactiae ATCC 12403 by agar dilution method
[16] = test system: Streptococcus agalactiae; assay: Antimicrobial activity against penicillin-susceptible Streptococcus agalactiae ATCC BAA-611 by agar dilution method
[17] = test system: Streptococcus agalactiae; assay: Antimicrobial activity against penicillin-resistant Streptococcus agalactiae B40 by agar dilution method; format: functional; in short: as §1
[18] = test system: Streptococcus agalactiae; assay: Antimicrobial activity against penicillin-resistant Streptococcus agalactiae ATCC BAA-611 harboring PBP-2X Q557E mutant gene by agar dilution method; format: functional; in short: as §1
[19] = test system: Streptococcus agalactiae; assay: Antimicrobial activity against penicillin-resistant Streptococcus agalactiae B516 by agar dilution method; format: functional; in short: as §1

Compound | MIC [1] [µg/mL] | MIC [2] [µg/mL] | MIC [3] [µg/mL] | MIC [4] [µg/mL] | MIC [5] [µg/mL] | MIC [6] [µg/mL] | MIC [7] [µg/mL] | MIC [8] [µg/mL] | MIC [9] [µg/mL] | MIC [10] [µg/mL] | MIC [11] [µg/mL] | MIC [12] [µg/mL] | MIC [13] [µg/mL] | MIC [14] [µg/mL] | MIC [15] [µg/mL] | MIC [16] [µg/mL] | MIC [17] [µg/mL] | MIC [18] [µg/mL] | MIC [19] [µg/mL]
CC1(C)S[C@@H]2[C@H](NC(=O)[C@H](N)c3ccccc3)C(=O)N2[C@H]1C(=O)O [AMPICILLIN] | 0.5 (≈ 1.43 µM) | 0.12 (≈ 0.343 µM) | 0.12 (≈ 0.343 µM) | 0.12 (≈ 0.343 µM) | 0.5 (≈ 1.43 µM) | 0.5 (≈ 1.43 µM) | 0.12 (≈ 0.343 µM) | 0.5 (≈ 1.43 µM) | 0.25 (≈ 0.715 µM) | 0.25 (≈ 0.715 µM) | 0.12 (≈ 0.343 µM) | 0.5 (≈ 1.43 µM) | 0.5 (≈ 1.43 µM) | 0.25 (≈ 0.715 µM) | 0.12 (≈ 0.343 µM) | 0.12 (≈ 0.343 µM) | 0.12 (≈ 0.343 µM) | 0.12 (≈ 0.343 µM) | 0.25 (≈ 0.715 µM)
Cc1nnc(SCC2=C(C(=O)O)N3C(=O)[C@@H](NC(=O)Cn4cnnn4)[C@H]3SC2)s1 [CEFAZOLIN] | 1 (≈ 2.2 µM) | 1 (≈ 2.2 µM) | 1 (≈ 2.2 µM) | 1 (≈ 2.2 µM) | 1 (≈ 2.2 µM) | 1 (≈ 2.2 µM) | 2 (≈ 4.4 µM) | 0.5 (≈ 1.1 µM) | 0.5 (≈ 1.1 µM) | 1 (≈ 2.2 µM) | 0.5 (≈ 1.1 µM) | 0.5 (≈ 1.1 µM) | 0.5 (≈ 1.1 µM) | 1 (≈ 2.2 µM) | 0.12 (≈ 0.264 µM) | 0.12 (≈ 0.264 µM) | 1 (≈ 2.2 µM) | 2 (≈ 4.4 µM) | 0.5 (≈ 1.1 µM)
CO/N=C(\C(=O)N[C@@H]1C(=O)N2C(C(=O)[O-])=C(C[N+]3(C)CCCC3)CS[C@H]12)c1csc(N)n1 [CEFEPIME] | 1 (≈ 2.08 µM) | 0.25 (≈ 0.52 µM) | 0.25 (≈ 0.52 µM) | 0.03 (≈ 0.0624 µM) | 0.5 (≈ 1.04 µM) | 0.5 (≈ 1.04 µM) | 0.5 (≈ 1.04 µM) | 0.5 (≈ 1.04 µM) | 0.5 (≈ 1.04 µM) | 0.5 (≈ 1.04 µM) | 0.25 (≈ 0.52 µM) | 0.5 (≈ 1.04 µM) | 0.25 (≈ 0.52 µM) | 0.25 (≈ 0.52 µM) | 0.06 (≈ 0.125 µM) | 0.06 (≈ 0.125 µM) | 0.25 (≈ 0.52 µM) | 0.5 (≈ 1.04 µM) | 0.5 (≈ 1.04 µM)
CO/N=C(\C(=O)N[C@@H]1C(=O)N2C(C(=O)O)=C(COC(C)=O)CS[C@H]12)c1csc(N)n1 [CEFOTAXIME] | 1 (≈ 2.2 µM) | 0.5 (≈ 1.1 µM) | 1 (≈ 2.2 µM) | 0.03 (≈ 0.0659 µM) | 0.25 (≈ 0.549 µM) | 0.25 (≈ 0.549 µM) | 2 (≈ 4.39 µM) | 0.25 (≈ 0.549 µM) | 0.12 (≈ 0.263 µM) | 0.5 (≈ 1.1 µM) | 0.12 (≈ 0.263 µM) | 0.25 (≈ 0.549 µM) | 0.25 (≈ 0.549 µM) | 0.25 (≈ 0.549 µM) | 0.06 (≈ 0.132 µM) | 0.06 (≈ 0.132 µM) | 0.5 (≈ 1.1 µM) | 0.5 (≈ 1.1 µM) | 0.25 (≈ 0.549 µM)
CO/N=C(\C(=O)N[C@@H]1C(=O)N2C(C(=O)O)=CCS[C@H]12)c1csc(N)n1 [CEFTIZOXIME] | 64 (≈ 167 µM) | 16 (≈ 41.7 µM) | 32 (≈ 83.5 µM) | 0.12 (≈ 0.313 µM) | 32 (≈ 83.5 µM) | 64 (≈ 167 µM) | 128 (≈ 334 µM) | 16 (≈ 41.7 µM) | 16 (≈ 41.7 µM) | 32 (≈ 83.5 µM) | 4 (≈ 10.4 µM) | 4 (≈ 10.4 µM) | 16 (≈ 41.7 µM) | 32 (≈ 83.5 µM) | 0.12 (≈ 0.313 µM) | 0.12 (≈ 0.313 µM) | 32 (≈ 83.5 µM) | 32 (≈ 83.5 µM) | 16 (≈ 41.7 µM)
C[C@@H](O)[C@H]1C(=O)N2C(C(=O)O)=C(S[C@@H]3CN[C@H](C(=O)N(C)C)C3)[C@H](C)[C@H]12 [MEROPENEM] | 0.25 (≈ 0.652 µM) | 0.06 (≈ 0.156 µM) | 0.06 (≈ 0.156 µM) | 0.06 (≈ 0.156 µM) | 0.25 (≈ 0.652 µM) | 0.12 (≈ 0.313 µM) | 0.06 (≈ 0.156 µM) | 0.25 (≈ 0.652 µM) | 0.12 (≈ 0.313 µM) | 0.25 (≈ 0.652 µM) | 0.25 (≈ 0.652 µM) | 0.12 (≈ 0.313 µM) | 0.12 (≈ 0.313 µM) | 0.12 (≈ 0.313 µM) | 0.03 (≈ 0.0782 µM) | 0.03 (≈ 0.0782 µM) | 0.06 (≈ 0.156 µM) | 0.12 (≈ 0.313 µM) | 0.12 (≈ 0.313 µM)
Cc1onc(-c2ccccc2)c1C(=O)N[C@@H]1C(=O)N2[C@@H]1SC(C)(C)[C@@H]2C(=O)O [OXACILLIN] | 8 (≈ 19.9 µM) | 4 (≈ 9.96 µM) | 4 (≈ 9.96 µM) | 1 (≈ 2.49 µM) | 4 (≈ 9.96 µM) | 4 (≈ 9.96 µM) | 4 (≈ 9.96 µM) | 4 (≈ 9.96 µM) | 2 (≈ 4.98 µM) | 4 (≈ 9.96 µM) | 2 (≈ 4.98 µM) | 4 (≈ 9.96 µM) | 2 (≈ 4.98 µM) | 4 (≈ 9.96 µM) | 0.25 (≈ 0.623 µM) | 0.25 (≈ 0.623 µM) | 8 (≈ 19.9 µM) | 4 (≈ 9.96 µM) | 4 (≈ 9.96 µM)
CC1(C)S[C@@H]2[C@H](NC(=O)Cc3ccccc3)C(=O)N2[C@H]1C(=O)O [PENICILLIN G] | 1 (≈ 2.99 µM) | 0.5 (≈ 1.5 µM) | 0.25 (≈ 0.748 µM) | 0.25 (≈ 0.748 µM) | 0.25 (≈ 0.748 µM) | 0.25 (≈ 0.748 µM) | 0.5 (≈ 1.5 µM) | 0.5 (≈ 1.5 µM) | 0.25 (≈ 0.748 µM) | 0.25 (≈ 0.748 µM) | 0.25 (≈ 0.748 µM) | 0.5 (≈ 1.5 µM) | 0.25 (≈ 0.748 µM) | 0.25 (≈ 0.748 µM) | 0.06 (≈ 0.179 µM) | 0.06 (≈ 0.179 µM) | 0.5 (≈ 1.5 µM) | 0.5 (≈ 1.5 µM) | 0.25 (≈ 0.748 µM)
CC1(C)S[C@@H]2[C@H](NC(=O)COc3ccccc3)C(=O)N2[C@H]1C(=O)O [PENICILLIN V] | 1 (≈ 2.85 µM) | 0.25 (≈ 0.713 µM) | 0.5 (≈ 1.43 µM) | 0.5 (≈ 1.43 µM) | 0.25 (≈ 0.713 µM) | 0.25 (≈ 0.713 µM) | 0.25 (≈ 0.713 µM) | 0.25 (≈ 0.713 µM) | 0.12 (≈ 0.342 µM) | 0.5 (≈ 1.43 µM) | 0.12 (≈ 0.342 µM) | 0.25 (≈ 0.713 µM) | 0.12 (≈ 0.342 µM) | 0.25 (≈ 0.713 µM) | 0.03 (≈ 0.0856 µM) | 0.03 (≈ 0.0856 µM) | 0.5 (≈ 1.43 µM) | 0.5 (≈ 1.43 µM) | 0.25 (≈ 0.713 µM)
